Measured values reported in ChEMBL document CHEMBL1212830, “The structure-activity relationship of the 3-oxy site in the anticonvulsant (R)-N-benzyl 2-acetamido-3-methoxypropionamide” (J Med Chem, 2010).

Columns and labels:
Mus musculus [1] = test: Anticonvulsant activity in ip dosed 6 Hz psychomotor seizure model of albino Carworth Farms number 1 mouse assessed as protection against seizure; format: functional; conditions: albino Carworth Farms number 1, ip
How it was run: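 Psychomotor 6 Hz seizure test at 32 mA in mice, compound given intraperitoneally, run within the NINDS Anticonvulsant Screening Program. Median effective dose (ED50) in mg/kg from quantitative screening.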

Mus musculus [2] = test: Anticonvulsant activity in ip dosed albino Carworth Farms number 1 mouse assessed as protection against maximal electroshock-induced seizure; format: functional; conditions: albino Carworth Farms number 1, ip
How it was run: (§1)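 Maximal electroshock (MES) seizure test within the NINDS Anticonvulsant Screening Program. Protection is scored as block of induced hind limb extension. Mice are dosed ip and rats po.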

Rattus norvegicus [3] = test: Protective index, ratio of neurotoxicity TD50 to anticonvulsant ED50 for po dosed albino Spague-Dawley rat; format: functional
How it was run: (§2)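 Protective index is calculated as rotorod TD50 divided by MES ED50, both in mg/kg and from the same species and route (mice ip, rats po).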

Rattus norvegicus [4] = test: Anticonvulsant activity in po dosed albino Sprague-Dawley rat assessed as protection against maximal electroshock-induced seizure; format: functional; conditions: albino Spague-Dawley; how it was run: as §1
[5] = Neurotoxicity in po dosed albino Sprague-Dawley rat by rotarod test; format: toxicity, organism-based, albino Spague-Dawley; conditions: in vivo
How it was run: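 Rotorod test for behavioural neurotoxicity (mice ip, rats po). Median dose causing neurological impairment in 50% of animals (TD50, mg/kg) is determined only for compounds active in the MES test. The highest rat dose tested was 500 mg/kg.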

[6] = Neurotoxicity in ip dosed albino Sprague-Dawley rat by rotarod test; format: toxicity, organism-based, albino Spague-Dawley; conditions: in vivo
Rattus norvegicus [7] = test: Anticonvulsant activity in ip dosed albino Sprague-Dawley rat assessed as protection against maximal electroshock-induced seizure; format: functional; conditions: albino Spague-Dawley
How it was run: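 Run under the NINDS Anticonvulsant Screening Program. Rats received compound intraperitoneally as a stated exception to the usual oral rat route. Protection meant blocking hind-limb extension in the maximal electroshock test. ED50 was derived from quantitative dose-response screening of compounds with significant activity.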

[8] = Neurotoxicity in ip dosed albino Carworth Farms number 1 mouse by rotarod test; format: toxicity, organism-based; conditions: in vivo
Mus musculus [9] = test: Protective index, ratio of neurotoxicity TD50 to anticonvulsant ED50 for ip dosed albino Carworth Farms number 1 mouse; format: functional; how it was run: as §2
Rattus norvegicus [10] = test: Neurotoxicity in albino Sprague-Dawley rat assessed as induction of ataxia at up to 3000 mg/kg, po by rotarod test; format: toxicity, organism-based, albino Spague-Dawley; design: dose 3000 mg/kg, route oral; conditions: in vivo
How it was run: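 Rats were dosed orally. Median neurotoxic dose (TD50) was taken from behavioural neurological impairment, judged with the rotarod test. It was determined only for compounds with significant activity in the maximal electroshock test. Testing was done under the NINDS Anticonvulsant Screening Program procedures.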

Row | Compound | ED50 (Mus musculus [1]) [mg/kg] | ED50 (Mus musculus [2]) [mg/kg] | Ratio TD50/ED50 (Rattus norvegicus [3]) | ED50 (Rattus norvegicus [4]) [mg/kg] | TD50 [5] [mg/kg] | TD50 [6] [mg/kg] | ED50 (Rattus norvegicus [7]) [mg/kg] | TD50 [8] [mg/kg] | Ratio TD50/ED50 (Mus musculus [9]) | Activity (Rattus norvegicus [10])
1 | C#CCOC[C@@H](NC(C)=O)C(=O)NCc1ccccc1 | 29 | 16 | >63 | 7.9 | > 500 | – | – | – | – | –
2 | CC(=O)N[C@H](COCCN=[N+]=[N-])C(=O)NCc1ccccc1 | 44 | 100 | >13 | > 40 | – | 78 | 5.7 | – | – | –
3 | CC(=O)N[C@H](COCCN=C=S)C(=O)NCc1ccccc1 | – | > 300 | – | < 30 | > 30 | – | – | 100 | – | –
4 | [2H]C([2H])([2H])OC[C@@H](NC(C)=O)C(=O)NCc1ccccc1 | – | – | – | 5.2 | 200 | – | – | – | – | –
5 | CC(=O)N[C@H](COC1CCCCC1)C(=O)NCc1ccccc1 | – | 100 | – | 30 | > 30 | – | – | 300 | – | –
6 | CC#CCOC[C@@H](NC(C)=O)C(=O)NCc1ccccc1 | – | 30 | – | 6.4 | > 500 | – | – | 30 | – | –
7 | CC(=O)N[C@H](COCC1CCCCC1)C(=O)NCc1ccccc1 | – | 100 | – | – | – | – | – | 300 | – | –
8 | CC(=O)N[C@H](COCc1ccccc1)C(=O)NCc1ccccc1 | – | 64 | – | > 30 | > 30 | – | – | 200 | 3.2 | –
9 | C=CCCOC[C@@H](NC(C)=O)C(=O)NCc1ccccc1 | – | 30 | >29 | 17 | > 500 | – | – | 100 | – | –
10 | CC(=O)N[C@H](COCCC1CC1)C(=O)NCc1ccccc1 | – | 46 | – | > 30 | > 30 | – | – | 85 | 1.9 | –
11 | C#CCCOC[C@@H](NC(C)=O)C(=O)NCc1ccccc1 | – | 30 | >23 | 11 | 250 | – | – | 30 | – | –
12 | CC(=O)N[C@H](COCCc1ccccc1)C(=O)NCc1ccccc1 | – | 100 | – | > 30 | > 30 | – | – | 100 | – | –
13 | CC(=O)N[C@H](COCCC1(C)N=N1)C(=O)NCc1ccccc1 | – | 30 | >11 | 44 | > 500 | – | – | 100 | – | –
14 | CC(=O)N[C@H](COCCC=O)C(=O)NCc1ccccc1 | – | > 300 | – | > 100 | – | – | – | > 300 | – | –
15 | CC(=O)NCCOC[C@@H](NC(C)=O)C(=O)NCc1ccccc1 | – | > 300 | – | > 30 | > 30 | – | – | > 300 | – | –
16 | COCc1cn(CCOC[C@@H](NC(C)=O)C(=O)NCc2ccccc2)nn1 | > 100 | > 300 | – | – | – | – | – | > 300 | – | –
17 | COCCOC[C@@H](NC(C)=O)C(=O)NCc1ccccc1 | – | 30 | – | – | – | – | – | 300 | – | –
18 | CC(=O)N[C@H](COC(C)C)C(=O)NCc1ccccc1 | 23 | 23 | >58 | 8.6 | > 500 | – | – | – | 3.3 | –
19 | CCOC[C@@H](NC(C)=O)C(=O)NCc1ccccc1 | – | 7.9 | >89 | 5.6 | > 500 | – | – | – | 5.6 | –
20 | COCCOCCOC[C@@H](NC(C)=O)C(=O)NCc1ccccc1 | > 100 | > 300 | – | > 30 | > 50 | – | – | > 300 | – | –
21 | CC(=O)N[C@H](COC(C)(C)C)C(=O)NCc1ccccc1 | – | 30 | – | – | – | – | – | 300 | – | –
22 | CC(=O)N[C@H](COc1ccccc1)C(=O)NCc1ccccc1 | – | 100 | – | – | – | – | – | > 600 | – | –
23 | CC(=O)N[C@H](COCCC1CO1)C(=O)NCc1ccccc1 (mixture of isomers) | – | > 300 | – | – | – | – | – | > 300 | – | –
24 | C=CCOCC(NC(C)=O)C(=O)NCc1ccccc1 (racemic) | – | 30 | – | – | – | – | – | 30 | – | –
25 | COC[C@@H](NC(C)=O)C(=O)NCc1ccccc1 [LACOSAMIDE] | – | – | – | – | > 500 | – | – | – | – | –
26 | CCC1(c2ccccc2)C(=O)NC(=O)NC1=O [PHENOBARBITAL] | – | 22 | – | 9.1 | – | – | – | – | – | –
27 | O=C1NC(=O)C(c2ccccc2)(c2ccccc2)N1 [PHENYTOIN] | – | – | – | 30 | – | – | – | – | – | Non-toxic
28 | CCCC(CCC)C(=O)O [VALPROIC ACID] | – | 270 | – | – | – | – | – | – | – | –
